Data set [1] concerns HT-22. Nature of the data set: Neuroprotective activity in mouse HT22 cells assessed as t-BOOH-induced toxicity at 40 uM preincubated for 3 hrs followed by t-BOOH induction measured after 4.5 hrs by MTT assay. It counts as functional. In a few lines:
(§1)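 Confluent HT-22 cells under the ECIS conditions: 3 h preincubation with 40 μM compound, then 300 μM t-BOOH. MTT reaction was started 4.5 h or 9 h after t-BOOH addition. Viability is expressed relative to untreated control.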
A general note: Formazan colour is commonly taken as a measure of viable cells.

Data set [2] concerns HT-22. The data set can be described thus: Neuroprotective activity in mouse HT22 cells assessed as t-BOOH-induced toxicity at 40 uM preincubated for 3 hrs followed by t-BOOH induction measured after 9 hrs by MTT assay. The data set is classed as functional, cell-based. The method in brief: as §1
Data set [3] concerns HT-22. Nature of the data set: Neuroprotective activity in mouse HT22 cells assessed as reduction of t-BOOH-induced oxidative stress at 40 uM preincubated for 3 hrs followed by t-BOOH induction measured after 20 hrs by MTT assay. The data set is classed as functional, cell-based. In a few lines:
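Run in the ECIS wells right after impedance recording ended, 20 h after t-BOOH (3 h, 40 μM compound preincubation; 300 μM t-BOOH). MTT stock (4 mg/mL in PBS) was diluted 1:10 in medium and incubated 1 h. Lysis was with 10% SDS pH 4.1, A560 read next day. Viability is given as % of untreated control, mean ± SD of three independent experiments.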

In data set [4] the test system is HT-22. Nature of the data set: Neuroprotective activity in mouse HT22 cells assessed as reduction of t-BOOH-induced oxidative stress at 40 uM preincubated for 3 hrs followed by t-BOOH induction measured for 20 hrs by time-resolved ECIS analysis. It counts as functional, cell-based. In a few lines: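 HT-22 cells on 8-well gold-electrode arrays precoated with glutaraldehyde-crosslinked gelatin, seeded at 6 × 10^5 cells/well and grown 2−3 days to confluence (37 °C, 5% CO2). After 1 h baseline, compound (40 μM final, DMSO <0.1%) was added for 3 h, then 300 μM t-BOOH. Impedance was recorded 20 h, |Z| normalized to the last pre-t-BOOH value; three independent experiments.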

In data set [5] the test system is HT-22. The data set can be described thus: Cytotoxicity against mouse HT22 cells assessed as cell viability at 40 uM after 24 hrs by MTT assay. The data set is classed as cell-based. The following applies: ht-22, 24 h. The method in brief: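 Confluent-layer MTT. Gelatin-precoated 96-well plates were seeded at 5 × 10^4 HT-22 cells/well and grown 24 h to confluence, then exposed 24 h to 40 μM compound (DMSO <0.1%). MTT stock (4 mg/mL) was diluted 1:10 and incubated 1 h. Lysis was with 10% SDS pH 4.1, A560 read next day. Results are % of untreated control, ≥3 independent experiments.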

For data set [6], the system named is HT-22. The data set can be described thus: Neuroprotective activity in mouse HT22 cells assessed as reduction of glutamate-induced oxidative stress by ECIS analysis. It counts as functional, cell-based.
In data set [7] the test system is HT-22. Nature of the data set: Neuroprotective activity in mouse HT22 cells assessed as reduction of glutamate-induced oxidative stress after 24 hrs by MTT assay. It counts as functional, cell-based. The method in brief: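 Unconfluent HT-22 cells seeded at 5 × 10^3/well, cultured 24 h, then incubated 24 h with compound plus 5 mM glutamate. MTT stock (4 mg/mL) was diluted 1:10 and incubated 3 h. Lysis was with 10% SDS pH 4.1, A560 read next day. Viability is % of untreated control; three independent experiments, each in quadruplicate.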

In data set [8] the test system is HT-22. The data set can be described thus: Cytotoxicity against mouse HT22 cells assessed as cell viability after 24 hrs by MTT assay. The data set is classed as cell-based. The following applies: ht-22, 24 h.
For data set [9], the system named is HT-22. The data set can be described thus: Neuroprotective activity in mouse HT22 cells assessed as reduction of t-BOOH-induced oxidative stress preincubated for 3 hrs followed by t-BOOH induction measured for 20 hrs by time-resolved ECIS analysis. The data set is classed as functional, cell-based. The method in brief:
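HT-22 cells grown to confluence (2–3 days) on gelatin/glutaraldehyde-precoated gold electrode arrays, 37 °C, 5% CO2; 1 h baseline equilibration, then compounds (DMSO <0.1%, 40 μM final; positive control 10–50 μM) preincubated 3 h before 300 μM t-BOOH. Impedance magnitude |Z| recorded 20 h further, normalized to last value before t-BOOH; three independent experiments, mean ± SD.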

Structures are written as SMILES. The source made the active and inactive calls. The rule behind the calls is not given here.

Data on 20 molecules can be found in ChEMBL document CHEMBL3120059, “Flavonoids, flavonoid metabolites, and phenolic acids inhibit oxidative stress in the neuronal cell line HT-22 monitored by ECIS and MTT assay: a comparative study” (J Nat Prod, 2014).

For `Cc1ccc(O)c(O)c1`, the figures for the Activity in the data set on HT-22 [1] and in the data set with HT-22 [5] were 70% and “Non-toxic”, respectively. The result in the data set with HT-22 [2], in the data set with HT-22 [3] and in the data set on HT-22 [4] was Active.

On to `COC(=O)Cc1ccc(O)c(O)c1`, for which the Activity in the data set with HT-22 [1] is 70%; with HT-22 [5], “Non-toxic”. Besides, the result with HT-22 [2], in the data set with HT-22 [3] and in the data set on HT-22 [4] was Active.

As for `COC(=O)/C=C/c1ccc(O)c(OC)c1`, the outcome in the data set on HT-22 [3] and in the data set on HT-22 [4] was inactive. Besides, the Activity entry in the data set with HT-22 [5] is “Non-toxic”.

Turning to `COC(=O)[C@H]1O[C@@H](Oc2c(-c3ccc(O)c(O)c3)oc3cc(O)cc(O)c3c2=O)[C@H](O)[C@@H](O)[C@@H]1O`, the outcome in the data set on HT-22 [6] and in the data set on HT-22 [7] was inactive.

As to `COc1cc(-c2oc3cc(O)cc(O)c3c(=O)c2O)ccc1O`, the result with HT-22 [3] and in the data set on HT-22 [4] was inactive.

As to `O=C(O)[C@H]1O[C@@H](Oc2c(-c3ccc(O)c(O)c3)oc3cc(O)cc(O)c3c2=O)[C@H](O)[C@@H](O)[C@@H]1O`, the result in the data set with HT-22 [6] and in the data set on HT-22 [7] was inactive.

For `O=C1C[C@@H](c2ccc(O)cc2)Oc2cc(O)cc(O)c21`, the result in the data set with HT-22 [3] and in the data set on HT-22 [4] was inactive.

For the molecule `O=c1cc(-c2ccc(O)c(O)c2)oc2cc(O)cc(O)c12`, the outcome with HT-22 [2] and with HT-22 [3] was Active.

In the case of `O=c1cc(-c2ccc(O)cc2)oc2cc(O)cc(O)c12`, the outcome in the data set with HT-22 [3] and in the data set with HT-22 [4] was inactive.

For `Oc1cc(O)c2c(c1)OC(c1ccc(O)c(O)c1)C(O)C2` (stereo not drawn), the result in the data set on HT-22 [3] and with HT-22 [4] was inactive.

`Oc1cc(O)c2c(c1)O[C@H](c1ccc(O)c(O)c1)[C@H](O)[C@H]2c1c(O)cc(O)c2c1O[C@H](c1ccc(O)c(O)c1)[C@@H](O)C2`: the result in the data set on HT-22 [3] and in the data set on HT-22 [4] was inactive.

Consider `O=C(O)Cc1ccc(O)c(O)c1` [3,4-DIHYDROXYPHENYLACETIC ACID], for which, in the data set on HT-22 [5], the Activity entry is “Non-toxic”.

For `O=C(O)Cc1cccc(O)c1` [3-Hydroxyphenylacetate], the Activity result with HT-22 [5] was “Non-toxic”.

For the molecule `O=C(O)/C=C/c1ccc(O)c(O)c1` [CAFFEIC ACID], the outcome in the data set on HT-22 [3] and in the data set with HT-22 [4] was inactive. In the data set on HT-22 [5], the Activity entry was “Non-toxic”.

Regarding `Oc1ccccc1O` [CATECHOL], the outcome in the data set with HT-22 [2], in the data set on HT-22 [3] and in the data set with HT-22 [4] was Active. Moreover, in the data set on HT-22 [5], the Activity result is given as “Toxic”.

Consider `O=C1C[C@@H](c2ccc(O)c(O)c2)Oc2cc(O)cc(O)c21` [ERIODICTYOL], for which the result with HT-22 [2], with HT-22 [6] and in the data set on HT-22 [3] was Active. The Activity result in the data set on HT-22 [8] and in the data set on HT-22 [7] was “Dose-dependent effect” throughout.

Regarding `COc1cc(/C=C/C(=O)O)ccc1O` [FERULATE], the result with HT-22 [3] and in the data set on HT-22 [4] was inactive. The Activity entry in the data set on HT-22 [5] is listed as “Non-toxic”.

On to `O=c1c(O)c(-c2ccc(O)cc2)oc2cc(O)cc(O)c12` [KAEMPFEROL], for which the Activity entry in the data set on HT-22 [8] and with HT-22 [7] was “Dose-dependent effect” in each case. The result in the data set on HT-22 [3] and in the data set with HT-22 [4] was inactive.

Turning to `COC(=O)/C=C/c1ccc(O)c(O)c1` [METHYLCAFFEATE], the result in the data set with HT-22 [2], in the data set with HT-22 [3] and in the data set on HT-22 [4] was Active. Further, in the data set on HT-22 [5], the Activity result is on record as “Non-toxic”.

In the case of `O=c1c(O)c(-c2ccc(O)c(O)c2)oc2cc(O)cc(O)c12` [QUERCETIN], the Activity with HT-22 [1] was 70%; in the data set with HT-22 [9] it was “Dose-dependent effect”. Besides, the outcome in the data set with HT-22 [2] and in the data set on HT-22 [3] was Active.
